Assay results from ChEMBL document CHEMBL3769341, “Discovery and Characterization of GSK2801, a Selective Chemical Probe for the Bromodomains BAZ2A and BAZ2B” (J Med Chem, 2016).
Activity calls are given as the source filed them. The calls are words filed in the database; no cut-off is given here.

Columns and labels:
[1] = biological target: Histone-lysine N-methyltransferase ASH1L (Homo sapiens) (UniProt Q9NR48); test: Binding affinity to biotinylated ASH1L bromodomain (unknown origin) expressed in Escherichia coli at 0.2 to 1 uM by Biolayer Interferometric analysis
Outline: (§1)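 Bromodomains carrying a BirA biotin ligase targeting sequence, coexpressed with BirA in bacteria to give homogeneous in vivo biotin labelling, checked by mass spectrometry. Biotinylated proteins probed by biolayer interferometry with compound at two concentrations, 0.2 and 1.0 μM.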

[2] = biological target: ATPase family AAA domain-containing protein 2 (Homo sapiens) (UniProt Q6PL18); test: Binding affinity to biotinylated ATAD2 (unknown origin) expressed in Escherichia coli at 0.2 to 1 uM by Biolayer Interferometric analysis; outline: as §1
[3] = biological target: Tyrosine-protein kinase BAZ1B (Homo sapiens) (UniProt Q9UIG0); test: Binding affinity to biotinylated BAZ1B (unknown origin) expressed in Escherichia coli at 0.2 to 1 uM by Biolayer Interferometric analysis; outline: as §1
[4] = biological target: Bromodomain-containing protein 1 (Homo sapiens) (UniProt O95696); test: Binding affinity to biotinylated BRD1 (unknown origin) expressed in Escherichia coli at 0.2 to 1 uM by Biolayer Interferometric analysis; outline: as §1
[5] = biological target: Bromodomain-containing protein 2 (Homo sapiens) (UniProt P25440); test: Binding affinity to biotinylated BRD2 bromodomain-1 (unknown origin) expressed in Escherichia coli at 0.2 to 1 uM by Biolayer Interferometric analysis; outline: as §1
[6] = biological target: Bromodomain-containing protein 2 (Homo sapiens) (UniProt P25440); test: Binding affinity to biotinylated BRD2 bromodomain-2 (unknown origin) expressed in Escherichia coli at 0.2 to 1 uM by Biolayer Interferometric analysis; outline: as §1
[7] = biological target: Bromodomain-containing protein 3 (Homo sapiens) (UniProt Q15059); test: Binding affinity to biotinylated BRD3 bromodomain-1 (unknown origin) expressed in Escherichia coli at 0.2 to 1 uM by Biolayer Interferometric analysis; outline: as §1
[8] = biological target: Bromodomain-containing protein 3 (Homo sapiens) (UniProt Q15059); test: Binding affinity to biotinylated BRD3 bromodomain-2 (unknown origin) expressed in Escherichia coli at 0.2 to 1 uM by Biolayer Interferometric analysis; outline: as §1
[9] = biological target: Bromodomain-containing protein 4 (Homo sapiens) (UniProt O60885); test: Binding affinity to biotinylated BRD4 bromodomain-1 (unknown origin) expressed in Escherichia coli at 0.2 to 1 uM by Biolayer Interferometric analysis; outline: as §1
[10] = biological target: Bromodomain-containing protein 4 (Homo sapiens) (UniProt O60885); test: Binding affinity to biotinylated BRD4 bromodomain-2 (unknown origin) expressed in Escherichia coli at 0.2 to 1 uM by Biolayer Interferometric analysis; outline: as §1
[11] = biological target: Bromodomain-containing protein 7 (Homo sapiens) (UniProt Q9NPI1); test: Binding affinity to biotinylated BRD7 (unknown origin) expressed in Escherichia coli at 0.2 to 1 uM by Biolayer Interferometric analysis; outline: as §1
[12] = biological target: Bromodomain testis-specific protein (Homo sapiens) (UniProt Q58F21); test: Binding affinity to biotinylated BRDT bromodomain-1 (unknown origin) expressed in Escherichia coli at 0.2 to 1 uM by Biolayer Interferometric analysis; outline: as §1
[13] = biological target: Bromodomain testis-specific protein (Homo sapiens) (UniProt Q58F21); test: Binding affinity to biotinylated BRDT bromodomain-2 (unknown origin) expressed in Escherichia coli at 0.2 to 1 uM by Biolayer Interferometric analysis; outline: as §1
Peregrin (Homo sapiens) = Peregrin (Homo sapiens) (UniProt P55201); test: Binding affinity to biotinylated BRPF1 bromodomain-1 (unknown origin) expressed in Escherichia coli at 0.2 to 1 uM by Biolayer Interferometric analysis; outline: as §1
[14] = biological target: Bromodomain and WD repeat-containing protein 3 (Homo sapiens) (UniProt Q6RI45); test: Binding affinity to biotinylated BRWD3 bromodomain-2 (unknown origin) expressed in Escherichia coli at 0.2 to 1 uM by Biolayer Interferometric analysis; outline: as §1
[15] = biological target: Chromatin remodeling regulator CECR2 (Homo sapiens) (UniProt Q9BXF3); test: Binding affinity to biotinylated CECR2 (unknown origin) expressed in Escherichia coli at 0.2 to 1 uM by Biolayer Interferometric analysis; outline: as §1
[16] = biological target: CREB-binding protein (Homo sapiens) (UniProt Q92793); test: Binding affinity to biotinylated CREBBP (unknown origin) expressed in Escherichia coli at 0.2 to 1 uM by Biolayer Interferometric analysis; outline: as §1
[17] = biological target: Histone acetyltransferase p300 (Homo sapiens) (UniProt Q09472); test: Binding affinity to biotinylated EP300 (unknown origin) expressed in Escherichia coli at 0.2 to 1 uM by Biolayer Interferometric analysis; outline: as §1
[18] = biological target: Nucleosome-remodeling factor subunit BPTF (Homo sapiens) (UniProt Q12830); test: Binding affinity to biotinylated FALZ (unknown origin) expressed in Escherichia coli at 0.2 to 1 uM by Biolayer Interferometric analysis; outline: as §1
[19] = biological target: Histone acetyltransferase KAT2A (Homo sapiens) (UniProt Q92830); test: Binding affinity to biotinylated GCN5L2 (unknown origin) expressed in Escherichia coli at 0.2 to 1 uM by Biolayer Interferometric analysis; outline: as §1
[20] = biological target: ATPase family AAA domain-containing protein 2B (Homo sapiens) (UniProt Q9ULI0); test: Binding affinity to biotinylated KIAA1240 (unknown origin) expressed in Escherichia coli at 0.2 to 1 uM by Biolayer Interferometric analysis; outline: as §1
[21] = biological target: Protein polybromo-1 (Homo sapiens) (UniProt Q86U86); test: Binding affinity to biotinylated PB1 bromodomain-1 (unknown origin) expressed in Escherichia coli at 0.2 to 1 uM by Biolayer Interferometric analysis; outline: as §1
[22] = biological target: Protein polybromo-1 (Homo sapiens) (UniProt Q86U86); test: Binding affinity to biotinylated PB1 bromodomain-2 (unknown origin) expressed in Escherichia coli at 0.2 to 1 uM by Biolayer Interferometric analysis; outline: as §1
[23] = biological target: Protein polybromo-1 (Homo sapiens) (UniProt Q86U86); test: Binding affinity to biotinylated PB1 bromodomain-4 (unknown origin) expressed in Escherichia coli at 0.2 to 1 uM by Biolayer Interferometric analysis; outline: as §1
[24] = biological target: Protein polybromo-1 (Homo sapiens) (UniProt Q86U86); test: Binding affinity to biotinylated PB1 bromodomain-5 (unknown origin) expressed in Escherichia coli at 0.2 to 1 uM by Biolayer Interferometric analysis; outline: as §1
[25] = biological target: Protein polybromo-1 (Homo sapiens) (UniProt Q86U86); test: Binding affinity to biotinylated PB1 bromodomain-6 (unknown origin) expressed in Escherichia coli at 0.2 to 1 uM by Biolayer Interferometric analysis; outline: as §1
[26] = biological target: Histone acetyltransferase KAT2B (Homo sapiens) (UniProt Q92831); test: Binding affinity to biotinylated PCAF (unknown origin) expressed in Escherichia coli at 0.2 to 1 uM by Biolayer Interferometric analysis; outline: as §1
[27] = biological target: PH-interacting protein (Homo sapiens) (UniProt Q8WWQ0); test: Binding affinity to biotinylated PHIP (unknown origin) expressed in Escherichia coli at 0.2 to 1 uM by Biolayer Interferometric analysis; outline: as §1
[28] = biological target: SWI/SNF-related matrix-associated actin-dependent regulator of chromatin subfamily A member 2 (Homo sapiens) (UniProt P51531); test: Binding affinity to biotinylated SMARCA2 (unknown origin) expressed in Escherichia coli at 0.2 to 1 uM by Biolayer Interferometric analysis; outline: as §1
[29] = biological target: SWI/SNF-related matrix-associated actin-dependent regulator of chromatin subfamily A member 4 (Homo sapiens) (UniProt P51532); test: Binding affinity to biotinylated SMARCA4 (unknown origin) expressed in Escherichia coli at 0.2 to 1 uM by Biolayer Interferometric analysis; outline: as §1
[30] = biological target: Transcription initiation factor TFIID subunit 1 (Homo sapiens) (UniProt P21675); test: Binding affinity to biotinylated TAF1 bromodomain-1 (unknown origin) expressed in Escherichia coli at 0.2 to 1 uM by Biolayer Interferometric analysis; outline: as §1
[31] = biological target: Transcription initiation factor TFIID subunit 1 (Homo sapiens) (UniProt P21675); test: Binding affinity to biotinylated TAF1 bromodomain-2 (unknown origin) expressed in Escherichia coli at 0.2 to 1 uM by Biolayer Interferometric analysis; outline: as §1
[32] = biological target: Transcription initiation factor TFIID subunit 1-like (Homo sapiens) (UniProt Q8IZX4); test: Binding affinity to biotinylated TAF1L bromodomain-1 (unknown origin) expressed in Escherichia coli at 0.2 to 1 uM by Biolayer Interferometric analysis; outline: as §1
[33] = biological target: Transcription initiation factor TFIID subunit 1-like (Homo sapiens) (UniProt Q8IZX4); test: Binding affinity to biotinylated TAF1L bromodomain-2 (unknown origin) expressed in Escherichia coli at 0.2 to 1 uM by Biolayer Interferometric analysis; outline: as §1
[34] = biological target: Transcription intermediary factor 1-alpha (Homo sapiens) (UniProt O15164); test: Binding affinity to biotinylated TIF1 bromodomain-1 (unknown origin) expressed in Escherichia coli at 0.2 to 1 uM by Biolayer Interferometric analysis; outline: as §1
[35] = biological target: Transcription intermediary factor 1-beta (Homo sapiens) (UniProt Q13263); test: Binding affinity to biotinylated TRIM28 (unknown origin) expressed in Escherichia coli at 0.2 to 1 uM by Biolayer Interferometric analysis; outline: as §1
[36] = biological target: Bromodomain and WD repeat-containing protein 1 (Homo sapiens) (UniProt Q9NSI6); test: Binding affinity to biotinylated WDR9 (unknown origin) expressed in Escherichia coli at 0.2 to 1 uM by Biolayer Interferometric analysis; outline: as §1
[37] = biological target: Nuclear body protein SP140 (Homo sapiens) (UniProt Q13342); test: Binding affinity to biotinylated SP140 (unknown origin) expressed in Escherichia coli at 0.2 to 1 uM by Biolayer Interferometric analysis; outline: as §1
[38] = biological target: Bromodomain adjacent to zinc finger domain protein 2B (Homo sapiens) (UniProt Q9UIF8); test: Binding affinity to biotinylated C-terminal Avi/His-TEV-tagged BAZ2B (unknown origin) expressed in Escherichia coli at 0.2 to 1 uM by Biolayer Interferometric analysis; outline: as §1
[39] = biological target: Bromodomain-containing protein 9 (Homo sapiens) (UniProt Q9H8M2); test: Binding affinity to biotinylated C-terminal Avi/His-TEV-fused BRD9 (unknown origin) expressed in Escherichia coli by isothermal titration calorimetric analysis

Chain of Bromodomain-containing protein 3 (Homo sapiens) (Q15059 2-726 limits assumed): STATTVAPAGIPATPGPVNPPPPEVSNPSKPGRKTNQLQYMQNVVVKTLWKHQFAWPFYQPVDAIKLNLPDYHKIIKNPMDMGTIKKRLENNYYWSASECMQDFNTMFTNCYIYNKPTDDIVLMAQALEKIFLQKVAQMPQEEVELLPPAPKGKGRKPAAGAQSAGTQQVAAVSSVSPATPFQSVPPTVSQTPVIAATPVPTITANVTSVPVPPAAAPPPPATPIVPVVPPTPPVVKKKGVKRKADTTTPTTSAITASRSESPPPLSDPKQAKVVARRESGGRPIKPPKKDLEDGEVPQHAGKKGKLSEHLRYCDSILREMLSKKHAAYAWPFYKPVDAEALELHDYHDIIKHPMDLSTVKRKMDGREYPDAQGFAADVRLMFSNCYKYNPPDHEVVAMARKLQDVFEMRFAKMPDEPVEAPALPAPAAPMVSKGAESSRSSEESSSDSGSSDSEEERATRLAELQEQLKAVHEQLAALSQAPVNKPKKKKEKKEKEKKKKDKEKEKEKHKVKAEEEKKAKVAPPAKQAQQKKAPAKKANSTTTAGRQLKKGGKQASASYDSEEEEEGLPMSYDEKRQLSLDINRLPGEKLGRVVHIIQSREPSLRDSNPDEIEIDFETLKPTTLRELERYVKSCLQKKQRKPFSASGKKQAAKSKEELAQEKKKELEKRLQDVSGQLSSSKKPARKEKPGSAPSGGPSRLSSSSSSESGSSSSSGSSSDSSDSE
Chain of Bromodomain-containing protein 2 (Homo sapiens) (P25440 whole entry, looked up): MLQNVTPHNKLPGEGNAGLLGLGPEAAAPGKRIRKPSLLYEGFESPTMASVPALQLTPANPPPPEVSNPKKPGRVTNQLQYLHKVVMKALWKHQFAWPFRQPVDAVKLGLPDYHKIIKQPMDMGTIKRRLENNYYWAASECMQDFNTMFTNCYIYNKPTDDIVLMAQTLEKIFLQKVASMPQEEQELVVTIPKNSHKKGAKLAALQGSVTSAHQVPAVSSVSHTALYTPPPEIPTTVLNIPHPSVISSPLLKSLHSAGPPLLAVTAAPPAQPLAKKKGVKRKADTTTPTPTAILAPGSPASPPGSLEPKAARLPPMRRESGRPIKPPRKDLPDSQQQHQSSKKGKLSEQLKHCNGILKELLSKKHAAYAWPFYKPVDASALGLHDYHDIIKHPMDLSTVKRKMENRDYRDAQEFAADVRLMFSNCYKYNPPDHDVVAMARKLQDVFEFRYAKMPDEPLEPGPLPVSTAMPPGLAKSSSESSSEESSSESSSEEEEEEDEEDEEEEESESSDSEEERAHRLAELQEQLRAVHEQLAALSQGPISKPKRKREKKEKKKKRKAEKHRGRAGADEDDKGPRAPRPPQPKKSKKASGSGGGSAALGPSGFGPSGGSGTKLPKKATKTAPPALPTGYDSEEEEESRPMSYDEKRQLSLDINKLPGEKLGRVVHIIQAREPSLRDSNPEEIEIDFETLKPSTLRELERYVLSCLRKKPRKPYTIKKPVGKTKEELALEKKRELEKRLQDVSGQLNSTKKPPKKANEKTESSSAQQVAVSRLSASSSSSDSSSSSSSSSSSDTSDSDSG
Chain of Transcription initiation factor TFIID subunit 1-like (Homo sapiens) (Q8IZX4 whole entry): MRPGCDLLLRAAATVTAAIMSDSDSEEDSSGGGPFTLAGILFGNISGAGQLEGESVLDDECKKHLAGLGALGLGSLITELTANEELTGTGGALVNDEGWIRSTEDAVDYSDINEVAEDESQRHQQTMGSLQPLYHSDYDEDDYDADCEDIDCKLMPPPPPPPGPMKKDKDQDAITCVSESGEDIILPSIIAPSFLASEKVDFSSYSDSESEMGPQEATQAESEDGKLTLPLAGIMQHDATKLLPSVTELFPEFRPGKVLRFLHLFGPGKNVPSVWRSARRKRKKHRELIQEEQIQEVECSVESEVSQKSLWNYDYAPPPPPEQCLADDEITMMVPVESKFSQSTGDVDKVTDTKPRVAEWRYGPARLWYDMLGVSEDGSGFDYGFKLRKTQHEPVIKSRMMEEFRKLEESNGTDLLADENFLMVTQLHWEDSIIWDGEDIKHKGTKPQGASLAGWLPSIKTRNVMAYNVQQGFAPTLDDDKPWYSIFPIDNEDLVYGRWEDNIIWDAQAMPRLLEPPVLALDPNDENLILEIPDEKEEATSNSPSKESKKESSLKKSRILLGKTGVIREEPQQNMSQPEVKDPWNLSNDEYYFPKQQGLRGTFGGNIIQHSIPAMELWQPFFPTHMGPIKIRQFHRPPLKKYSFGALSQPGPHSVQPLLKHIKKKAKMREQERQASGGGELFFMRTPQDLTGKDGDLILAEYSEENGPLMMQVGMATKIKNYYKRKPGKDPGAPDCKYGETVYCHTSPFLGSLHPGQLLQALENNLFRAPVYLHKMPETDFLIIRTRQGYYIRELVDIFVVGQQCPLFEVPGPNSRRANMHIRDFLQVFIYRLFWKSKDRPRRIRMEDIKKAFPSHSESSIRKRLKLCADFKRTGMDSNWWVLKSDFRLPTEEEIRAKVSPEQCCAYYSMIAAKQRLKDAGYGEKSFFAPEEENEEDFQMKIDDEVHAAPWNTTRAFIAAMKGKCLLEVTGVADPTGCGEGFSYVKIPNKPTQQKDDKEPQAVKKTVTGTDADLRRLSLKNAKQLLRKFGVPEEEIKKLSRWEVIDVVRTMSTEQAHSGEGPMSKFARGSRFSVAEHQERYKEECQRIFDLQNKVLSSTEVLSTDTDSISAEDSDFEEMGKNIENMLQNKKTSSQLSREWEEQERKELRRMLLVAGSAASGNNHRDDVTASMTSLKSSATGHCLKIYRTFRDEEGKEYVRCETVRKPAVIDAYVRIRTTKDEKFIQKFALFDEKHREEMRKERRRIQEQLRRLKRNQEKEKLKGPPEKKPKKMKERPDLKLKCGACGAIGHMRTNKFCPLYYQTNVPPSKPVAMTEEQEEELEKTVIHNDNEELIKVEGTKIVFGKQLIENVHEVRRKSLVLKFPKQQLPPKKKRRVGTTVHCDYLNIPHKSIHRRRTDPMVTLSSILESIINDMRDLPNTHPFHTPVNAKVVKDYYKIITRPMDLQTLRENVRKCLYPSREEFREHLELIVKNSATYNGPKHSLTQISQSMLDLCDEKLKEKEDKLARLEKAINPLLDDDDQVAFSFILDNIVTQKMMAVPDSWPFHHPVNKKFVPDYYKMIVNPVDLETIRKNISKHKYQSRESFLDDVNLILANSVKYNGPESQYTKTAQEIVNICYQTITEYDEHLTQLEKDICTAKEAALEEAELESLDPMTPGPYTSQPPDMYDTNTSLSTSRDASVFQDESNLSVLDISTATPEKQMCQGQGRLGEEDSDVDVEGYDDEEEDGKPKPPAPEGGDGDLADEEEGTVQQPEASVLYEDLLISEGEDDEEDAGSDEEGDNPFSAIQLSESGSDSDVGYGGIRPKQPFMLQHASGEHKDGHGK
Chain of Protein polybromo-1 (Homo sapiens) (Q86U86 whole entry): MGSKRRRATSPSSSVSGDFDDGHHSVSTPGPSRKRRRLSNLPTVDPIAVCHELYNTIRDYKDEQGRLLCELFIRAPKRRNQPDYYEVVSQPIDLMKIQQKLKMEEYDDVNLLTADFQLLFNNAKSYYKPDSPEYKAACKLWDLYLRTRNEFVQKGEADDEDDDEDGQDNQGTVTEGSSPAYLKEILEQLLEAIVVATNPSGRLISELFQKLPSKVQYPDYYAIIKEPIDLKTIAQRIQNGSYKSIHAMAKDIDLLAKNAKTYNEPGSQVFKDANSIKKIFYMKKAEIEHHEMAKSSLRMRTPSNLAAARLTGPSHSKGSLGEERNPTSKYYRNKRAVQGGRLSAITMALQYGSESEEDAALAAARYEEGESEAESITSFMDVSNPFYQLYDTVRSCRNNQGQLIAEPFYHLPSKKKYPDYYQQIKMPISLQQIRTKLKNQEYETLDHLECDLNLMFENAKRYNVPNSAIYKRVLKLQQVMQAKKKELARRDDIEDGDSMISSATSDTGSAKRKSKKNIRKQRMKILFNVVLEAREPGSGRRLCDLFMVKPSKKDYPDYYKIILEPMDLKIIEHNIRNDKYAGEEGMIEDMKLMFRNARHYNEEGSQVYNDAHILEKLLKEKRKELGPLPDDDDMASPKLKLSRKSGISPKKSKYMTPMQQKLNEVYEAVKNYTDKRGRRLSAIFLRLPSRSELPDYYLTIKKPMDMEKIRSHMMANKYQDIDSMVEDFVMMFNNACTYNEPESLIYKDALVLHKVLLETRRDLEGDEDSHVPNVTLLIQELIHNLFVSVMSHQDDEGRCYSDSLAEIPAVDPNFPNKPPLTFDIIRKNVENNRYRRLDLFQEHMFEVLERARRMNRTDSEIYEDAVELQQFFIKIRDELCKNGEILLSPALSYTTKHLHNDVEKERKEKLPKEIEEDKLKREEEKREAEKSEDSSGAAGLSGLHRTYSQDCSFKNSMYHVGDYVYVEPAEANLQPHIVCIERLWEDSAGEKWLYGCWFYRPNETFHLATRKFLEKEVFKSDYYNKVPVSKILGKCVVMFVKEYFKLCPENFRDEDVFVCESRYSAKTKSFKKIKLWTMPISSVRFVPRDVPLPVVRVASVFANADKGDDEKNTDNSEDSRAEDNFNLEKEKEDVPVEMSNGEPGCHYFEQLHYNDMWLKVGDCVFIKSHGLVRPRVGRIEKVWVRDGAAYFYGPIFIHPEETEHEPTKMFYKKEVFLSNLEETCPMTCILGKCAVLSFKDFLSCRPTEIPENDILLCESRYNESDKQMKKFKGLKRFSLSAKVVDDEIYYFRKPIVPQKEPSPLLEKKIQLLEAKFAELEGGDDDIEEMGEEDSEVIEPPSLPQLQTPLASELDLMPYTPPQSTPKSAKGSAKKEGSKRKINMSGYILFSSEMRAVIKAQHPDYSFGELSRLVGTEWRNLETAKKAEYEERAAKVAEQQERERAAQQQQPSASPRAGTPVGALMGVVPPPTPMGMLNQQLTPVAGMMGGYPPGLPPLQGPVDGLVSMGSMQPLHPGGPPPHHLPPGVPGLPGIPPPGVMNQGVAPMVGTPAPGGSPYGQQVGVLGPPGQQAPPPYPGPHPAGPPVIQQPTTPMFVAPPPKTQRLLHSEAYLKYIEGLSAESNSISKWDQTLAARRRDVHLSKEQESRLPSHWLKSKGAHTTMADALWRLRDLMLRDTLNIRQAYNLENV

Row | SMILES | Activity [1] | Activity [2] | Activity [3] | Activity [4] | Activity [5] | Activity [6] | Activity [7] | Activity [8] | Activity [9] | Activity [10] | Activity [11] | Activity [12] | Activity [13] | Activity (Peregrin (Homo sapiens)) | Activity [14] | Activity [15] | Activity [16] | Activity [17] | Activity [18] | Activity [19] | further results
1 | CCCOc1ccn2c(C(C)=O)cc(-c3cccc(OC)c3)c2c1 | inactive | inactive | inactive | inactive | inactive | inactive | inactive | inactive | inactive | inactive | inactive | inactive | inactive | inactive | inactive | inactive | inactive | inactive | inactive | inactive | Activity [20]: inactive; Activity [21]: inactive; Activity [22]: inactive; Activity [23]: inactive; Activity [24]: inactive; Activity [25]: inactive; Activity [26]: inactive; Activity [27]: inactive; Activity [28]: inactive; Activity [29]: inactive; Activity [30]: inactive; Activity [31]: inactive; Activity [32]: inactive; Activity [33]: inactive; Activity [34]: inactive; Activity [35]: inactive; Activity [36]: inactive; Activity [37]: inactive; Activity [38]: inactive
2 | CCCOc1ccn2c(C(C)=O)cc(-c3ccccc3S(C)(=O)=O)c2c1 | inactive | inactive | inactive | inactive | inactive | inactive | inactive | inactive | inactive | inactive | inactive | inactive | inactive | inactive | inactive | inactive | inactive | inactive | inactive | inactive | Kb [39]: 0.826 ×10⁶ /M; Activity [20]: inactive; Activity [21]: inactive; Activity [22]: inactive; Activity [23]: inactive; Activity [24]: inactive; Activity [25]: inactive; Activity [26]: inactive; Activity [27]: inactive; Activity [28]: inactive; Activity [29]: inactive; Activity [30]: inactive; Activity [31]: inactive; Activity [32]: inactive; Activity [34]: inactive; Activity [35]: inactive; Activity [36]: inactive; Activity [37]: inactive
